According to ChEMBL document CHEMBL4368908 (J Med Chem, 2019):
The source made the active and inactive calls. No cut-off for these calls is given here.

These compounds were tested against T1, Inositol polyphosphate multikinase (Homo sapiens, UniProt Q8NFU5) (assay: Inhibition of human IPMK using insP3 as substrate preincubated for 15 mins followed by substrate and measured after 30 mins by TR-FRET assay). Details: not given.
T1 sequence (Q8NFU5 whole entry): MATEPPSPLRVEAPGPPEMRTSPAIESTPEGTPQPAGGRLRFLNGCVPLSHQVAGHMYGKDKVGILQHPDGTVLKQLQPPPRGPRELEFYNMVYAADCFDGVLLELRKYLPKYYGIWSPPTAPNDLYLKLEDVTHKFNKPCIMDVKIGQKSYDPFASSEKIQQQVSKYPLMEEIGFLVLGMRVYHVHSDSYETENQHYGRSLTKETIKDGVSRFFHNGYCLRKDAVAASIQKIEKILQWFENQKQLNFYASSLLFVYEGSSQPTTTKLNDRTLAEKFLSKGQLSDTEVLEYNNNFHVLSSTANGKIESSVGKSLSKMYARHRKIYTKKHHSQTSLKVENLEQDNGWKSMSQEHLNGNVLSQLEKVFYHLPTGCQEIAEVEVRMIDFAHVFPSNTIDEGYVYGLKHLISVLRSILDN

Structure (SMILES) | IC50
COc1cc(O)c2c(=O)c(O)c(-c3ccc(O)c(O)c3)oc2c1 [RHAMNETIN] | 14 µM
O=c1cc(-c2ccc(O)cc2)oc2cc(O)ccc12 | > 30 µM
O=c1cc(-c2ccc(O)cc2)oc2cccc(O)c12 | > 30 µM
COc1ccc(-c2cc(=O)c3c(O)cc(O)cc3o2)cc1 [ACACETIN] | > 30 µM
O=c1cc(-c2ccc(O)cc2)oc2cc(O)cc(O)c12 [APIGENIN] | 29 µM
COc1cc(-c2oc3cc(O)cc(O)c3c(=O)c2O)ccc1O [ISORHAMNETIN] | 2.2 µM
O=c1cc(-c2ccc(O)c(O)c2)oc2cc(O)cc(O)c12 [LUTEOLIN] | 5.5 µM
COc1cc(O)c2c(=O)cc(-c3ccc(O)cc3)oc2c1 [GENKWANIN] | > 30 µM
O=c1cc(-c2ccc(O)cc2)oc2ccc(O)cc12 | > 30 µM

These compounds were tested against RAC-alpha serine/threonine-protein kinase (Mus musculus) (UniProt P31750) (assay: Activation of AKT activity in mouse 3T3-L1 cells assessed as increase in AKT phosphorylation at T308 residues at 2.5 uM after 3 hrs by Western blot analysis). Details: not given.
Type: cell-based
Summary of the method: (§1)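 Cells (3T3-L1 preadipocytes 2 days post-confluent; HCT116 1 day post-confluent) treated 3 h with 2.5 μM flavonoid in DMSO (final DMSO 0.1%, vehicle control). Lysed in Tris pH 7.4/NaCl/Triton X-100 with protease-phosphatase inhibitors; 20 μg protein by SDS-PAGE and immunoblot for phospho-AKT T308 and total AKT. pAKT/total AKT ratio normalized to sum of ratios per gel; Dunnett's one-way ANOVA versus DMSO.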

RAC-alpha serine/threonine-protein kinase (Mus musculus), sequence (P31750 whole entry): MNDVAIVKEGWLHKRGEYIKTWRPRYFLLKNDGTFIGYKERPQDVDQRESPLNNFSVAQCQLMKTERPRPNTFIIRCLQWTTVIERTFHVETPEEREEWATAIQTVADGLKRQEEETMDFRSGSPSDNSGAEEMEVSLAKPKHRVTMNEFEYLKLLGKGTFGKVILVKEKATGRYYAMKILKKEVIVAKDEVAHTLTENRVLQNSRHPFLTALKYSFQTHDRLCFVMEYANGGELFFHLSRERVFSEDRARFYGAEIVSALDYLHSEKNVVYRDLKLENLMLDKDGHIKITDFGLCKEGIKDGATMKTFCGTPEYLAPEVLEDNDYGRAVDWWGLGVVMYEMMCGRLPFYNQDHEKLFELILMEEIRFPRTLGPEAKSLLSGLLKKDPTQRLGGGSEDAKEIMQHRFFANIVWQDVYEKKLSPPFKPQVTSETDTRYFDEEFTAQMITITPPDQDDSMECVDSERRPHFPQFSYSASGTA

Structure (SMILES) | Activity
O=c1cc(-c2ccc(O)c(O)c2)oc2cc(O)cc(O)c12 [LUTEOLIN] | Active

These compounds were tested against T2, Inositol hexakisphosphate kinase 2 (Mus musculus) (UniProt Q80V72) (assay: Inhibition of IP6K2 in mouse 3T3-L1 cells assessed as AKT phosphorylation at T308 at 1 uM after 3 hrs by Western blot analysis). Details: not given.
T2 sequence (whole entry): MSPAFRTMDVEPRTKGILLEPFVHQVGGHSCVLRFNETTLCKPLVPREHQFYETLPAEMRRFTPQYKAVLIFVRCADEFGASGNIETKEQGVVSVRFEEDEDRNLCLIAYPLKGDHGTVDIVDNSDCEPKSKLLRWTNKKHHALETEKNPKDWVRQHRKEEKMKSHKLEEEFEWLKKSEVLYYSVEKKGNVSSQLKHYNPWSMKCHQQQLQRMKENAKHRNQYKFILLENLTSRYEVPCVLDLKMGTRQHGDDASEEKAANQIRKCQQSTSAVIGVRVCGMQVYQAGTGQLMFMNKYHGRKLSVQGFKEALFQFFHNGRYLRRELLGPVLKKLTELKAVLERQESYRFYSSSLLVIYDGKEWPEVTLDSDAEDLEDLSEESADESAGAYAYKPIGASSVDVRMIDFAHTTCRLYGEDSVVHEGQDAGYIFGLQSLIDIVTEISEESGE
Type: cell-based
Summary of the method: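 TNP reference treatment: 2-day post-confluent 3T3-L1 preadipocytes given 1 μM TNP in DMSO (final 0.1%) for 3 h. Lysates (20 μg protein) immunoblotted for phospho-AKT T308 and total AKT. pAKT/total AKT ratio normalized to sum of ratios per gel; one-way ANOVA (Dunnett) versus DMSO vehicle.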

Structure (SMILES) | inhibition
O=c1cc(-c2ccc(O)c(O)c2)oc2cc(O)cc(O)c12 [LUTEOLIN] | Active

Each compound was assayed against RAC-alpha serine/threonine-protein kinase (Homo sapiens) (UniProt P31749) (assay: Effect on AKT activity in human HCT116 cells assessed as AKT phosphorylation at T308 residues at 2.5 uM after 3 hrs by Western blot analysis). Details: not given.
Type: cell-based
Summary of the method: as §1

RAC-alpha serine/threonine-protein kinase (Homo sapiens), sequence (P31749 whole entry): as the sequence (P31750 whole entry) above, with N2S, S50A, A100T, R112K, T117E, T389K, N410G, D415H counted along it

Structure (SMILES) | Activity
O=c1cc(-c2ccc(O)c(O)c2)oc2cc(O)cc(O)c12 [LUTEOLIN] | inactive

Species on record: Homo sapiens
Experiment: Selectivity ratio of IC50 for human IPMK to IC50 for human IP6K2
Details: not given
Summary of the method: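 Recombinant human IPMK (12 nM) or IP6K2 (400 nM) equilibrated 15 min at room temperature with compound (10-point, 0.005–100 μM, 1% DMSO) in 50 mM HEPES pH 7.5, 0.01% Brij-35, 10 mM MgCl₂, 1 mM EGTA. Reaction started with 10 μM ATP plus 10 μM InsP₃ (IPMK) or InsP₆ (IP6K2), run 30 min. ADP detected by Adapta TR-FRET. IC50 from 4-parameter fit.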

Structure (SMILES) | Ratio IC50
COc1cc(O)c2c(=O)c(O)c(-c3ccc(O)c(O)c3)oc2c1 [RHAMNETIN] | > 7.8
O=c1cc(-c2ccc(O)cc2)oc2cc(O)ccc12 | > 1.6
COc1ccc(-c2cc(=O)c3c(O)cc(O)cc3o2)cc1 [ACACETIN] | > 5.3
O=c1cc(-c2ccc(O)cc2)oc2cc(O)cc(O)c12 [APIGENIN] | 4.1
COc1cc(-c2oc3cc(O)cc(O)c3c(=O)c2O)ccc1O [ISORHAMNETIN] | 4.4
O=c1cc(-c2ccc(O)c(O)c2)oc2cc(O)cc(O)c12 [LUTEOLIN] | 4.2
COc1cc(O)c2c(=O)cc(-c3ccc(O)cc3)oc2c1 [GENKWANIN] | > 1.3
O=c1cc(-c2ccc(O)cc2)oc2ccc(O)cc12 | > 2.3

Each compound was assayed against T1, Inositol polyphosphate multikinase (assay: Inhibition of IPMK in human [3H]-inositol-labelled HCT116 cells assessed as reduction in insp5 levels at 2.5 uM after 3.5 hrs by HPLC analysis relative to control). Details: not given.
Summary of the method: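 [3H]inositol-labelled (20 μCi/ml) HCT116 cells exposed 3.5 h to 2.5 μM flavonoid in DMSO (final 0.1%). PCA quench, extraction and CarboPac HPLC of InsP5/InsP6/InsP7, compared with DMSO vehicle control. Means ± SE, n=3–4; Dunnett's one-way ANOVA versus DMSO.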

Structure (SMILES) | inhibition
COc1cc(O)c2c(=O)c(O)c(-c3ccc(O)c(O)c3)oc2c1 [RHAMNETIN] | inactive
COc1cc(-c2oc3cc(O)cc(O)c3c(=O)c2O)ccc1O [ISORHAMNETIN] | inactive
O=c1cc(-c2ccc(O)c(O)c2)oc2cc(O)cc(O)c12 [LUTEOLIN] | inactive

What follows are compounds tested on HCT-116 (assay: Down regulation of insp5 levels in human [3H]-inositol-labelled HCT116 cells at 2.5 uM after 3.5 hrs by HPLC analysis). Details: not given.
Type: functional, cell-based
Summary of the method: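 HCT116 cells labeled with [³H]inositol (20 μCi/ml) were treated for 3.5 h with 2.5 μM flavonoid; compounds were added in DMSO, final 0.1%. Cells were PCA-quenched, and InsPs were extracted and resolved by CarboPac HPLC. Values are versus DMSO controls, n=3–4, by one-way ANOVA (Dunnett).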

Structure (SMILES) | inhibition
COc1cc(O)c2c(=O)c(O)c(-c3ccc(O)c(O)c3)oc2c1 [RHAMNETIN] | inactive
COc1cc(-c2oc3cc(O)cc(O)c3c(=O)c2O)ccc1O [ISORHAMNETIN] | inactive
O=c1cc(-c2ccc(O)c(O)c2)oc2cc(O)cc(O)c12 [LUTEOLIN] | inactive

These compounds were tested against T3, Inositol hexakisphosphate kinase 2 (Homo sapiens, UniProt Q9UHH9) (assay: Inhibition of human IP6K2 using insP6 as substrate preincubated for 15 mins followed by substrate and measured after 30 mins by TR-FRET assay). Details: not given.
T3 sequence (Q9UHH9 whole entry): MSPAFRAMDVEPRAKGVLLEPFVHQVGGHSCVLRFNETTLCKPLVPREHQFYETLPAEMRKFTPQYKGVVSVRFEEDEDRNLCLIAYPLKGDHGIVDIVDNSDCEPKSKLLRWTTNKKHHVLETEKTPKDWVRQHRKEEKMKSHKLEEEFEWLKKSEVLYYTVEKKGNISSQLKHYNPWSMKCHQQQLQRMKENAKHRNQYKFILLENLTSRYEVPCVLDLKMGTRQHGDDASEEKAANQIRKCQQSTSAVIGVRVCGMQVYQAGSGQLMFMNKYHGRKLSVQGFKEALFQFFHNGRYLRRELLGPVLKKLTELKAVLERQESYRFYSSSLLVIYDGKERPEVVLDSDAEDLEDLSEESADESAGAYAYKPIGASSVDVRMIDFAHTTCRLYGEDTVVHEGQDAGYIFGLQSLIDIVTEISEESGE

Structure (SMILES) | IC50
COc1cc(O)c2c(=O)c(O)c(-c3ccc(O)c(O)c3)oc2c1 [RHAMNETIN] | 1.8 µM
O=c1cc(-c2ccc(O)cc2)oc2cc(O)ccc12 | 18.3 µM
O=c1cc(-c2ccc(O)cc2)oc2cccc(O)c12 | > 30 µM
COc1ccc(-c2cc(=O)c3c(O)cc(O)cc3o2)cc1 [ACACETIN] | 5.7 µM
O=c1cc(-c2ccc(O)cc2)oc2cc(O)cc(O)c12 [APIGENIN] | 7.1 µM
COc1cc(-c2oc3cc(O)cc(O)c3c(=O)c2O)ccc1O [ISORHAMNETIN] | 0.5 µM
O=c1cc(-c2ccc(O)c(O)c2)oc2cc(O)cc(O)c12 [LUTEOLIN] | 1.3 µM
COc1cc(O)c2c(=O)cc(-c3ccc(O)cc3)oc2c1 [GENKWANIN] | 24 µM
O=c1cc(-c2ccc(O)cc2)oc2ccc(O)cc12 | 12.9 µM

What follows are compounds tested on HEK293 (assay: Down regulation of insp5 levels in [3H]-inositol-labelled HEK293 cells at 2.5 uM after 3.5 hrs by HPLC analysis). Details: Homo sapiens.
Type: functional, cell-based
Summary of the method: (§2)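 HEK293 cells labelled with [3H]inositol (20 μCi/ml), treated 3.5 h with 2.5 μM flavonoid in DMSO (final 0.1%; vehicle controls). PCA-quenched extracts analysed by CarboPac HPLC for InsP5, InsP6, InsP7 relative to DMSO control. Means ± SE, n=3; Dunnett's one-way ANOVA.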

Structure (SMILES) | inhibition
O=c1cc(-c2ccc(O)c(O)c2)oc2cc(O)cc(O)c12 [LUTEOLIN] | inactive

These compounds were tested against T1, Inositol polyphosphate multikinase (assay: Inhibition of IPMK in [3H]-inositol-labelled HEK293 cells assessed as reduction in insp5 levels at 2.5 uM after 3.5 hrs by HPLC analysis relative to control). Details: not given.
Type: cell-based
Summary of the method: as §2

Structure (SMILES) | inhibition
O=c1cc(-c2ccc(O)c(O)c2)oc2cc(O)cc(O)c12 [LUTEOLIN] | inactive
